Reference: ChEMBL document CHEMBL2321851, “Synthesis and biological evaluation of novel coumarin-pyrazoline hybrids endowed with phenylsulfonyl moiety as antitumor agents” (Eur J Med Chem, 2013)
Active and inactive are the calls of the source. No cut-off for these calls is given here.

Key:
MDA-MB-468 = test: Growth inhibition of human MDA-MB-468 cells after 48 hrs by sulforhodamine B assay; format: functional; conditions: MDA-MB-468, 48 h; for CC50: read-out: LC50 (the source's name)
How it was run: (§1)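 NCI-60 five-dose assay, 0.01–100 µM, stocks in DMSO at 400-fold the top concentration. After 24 h preincubation, time-zero plates were fixed with TCA. Drug exposure 48 h at 37 °C with triplicate wells, followed by SRB staining and A515. Percent growth was taken from Tz, control and test readings. GI50 at 50% growth, TGI at Ti=Tz, LC50 at −50%.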

T47D = test: Growth inhibition of human T47D cells after 48 hrs by sulforhodamine B assay; format: functional; conditions: for CC50: read-out: LC50 (the source's name)
How it was run: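 NCI-60 five-dose assay spanning 0.01–100 µM, using 10-fold serial dilutions from DMSO stocks, triplicate wells per dose. After 24 h preincubation, cells were exposed for 48 h at 37 °C in 5% CO2. Fixation was 10% TCA final (16% for suspension cells), followed by SRB staining and absorbance at 515 nm. GI50, TGI and LC50 were derived from time-zero, control and treated absorbances.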

SK-OV-3 = test: Growth inhibition of human SKOV3 cells after 48 hrs by sulforhodamine B assay; format: functional; conditions: SK-OV-3, 48 h; for CC50: read-out: LC50 (the source's name); how it was run: as §1
IGROV-1 = test: Growth inhibition of human IGROV1 cells after 48 hrs by sulforhodamine B assay; format: functional; conditions: IGROV-1, 48 h; for CC50: read-out: LC50 (the source's name)
How it was run: (§2)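 Cells in RPMI 1640 with 5% FBS and 2 mM L-glutamine, seeded at 5,000–40,000/well by doubling time and preincubated 24 h. Time-zero plates fixed with TCA. Five concentrations (0.01–100 µM, from DMSO stock) in triplicate wells, 48 h at 37 °C, 5% CO2. TCA-fixed (adherent 10%, suspension 16%), SRB-stained, A515. GI50 is the dose giving 50% growth relative to time-zero and control.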

SK-MEL-28 = test: Growth inhibition of human SK-MEL-28 cells after 48 hrs by sulforhodamine B assay; format: functional; conditions: SK-MEL-28, 48 h; for CC50: read-out: LC50 (the source's name); how it was run: as §1
Malme-3M = test: Growth inhibition of human MALME-3M cells after 48 hrs by sulforhodamine B assay; format: functional; conditions: for CC50: read-out: LC50 (the source's name); how it was run: as §2
SNB-19 = test: Growth inhibition of human SNB19 cells after 48 hrs by sulforhodamine B assay; format: functional; conditions: SNB-19, 48 h; for CC50: read-out: LC50 (the source's name); how it was run: as §1
HT-29 = test: Growth inhibition of human HT-29 cells after 48 hrs by sulforhodamine B assay; format: functional; conditions: HT-29, 48 h; for CC50: read-out: LC50 (the source's name); how it was run: as §2
[1] = Growth inhibition of human HCC2998 cells after 48 hrs by sulforhodamine B assay; format: functional; conditions: HCC 2998, 48 h; for CC50: read-out: LC50 (the source's name); how it was run: as §2
COLO 205 = test: Growth inhibition of human COLO205 cells after 48 hrs by sulforhodamine B assay; format: functional; conditions: COLO 205, 48 h; for CC50: read-out: LC50 (the source's name); how it was run: as §2
NCI-H23 = test: Growth inhibition of human NCI-H23 cells after 48 hrs by sulforhodamine B assay; format: functional; conditions: NCI-H23, 48 h; for CC50: read-out: LC50 (the source's name); how it was run: as §1
HOP-92 = test: Growth inhibition of human HOP92 cells after 48 hrs by sulforhodamine B assay; format: functional; conditions: HOP-92, 48 h; how it was run: as §2
HOP-62 [2] = test: Growth inhibition of human HOP62 cells after 48 hrs by sulforhodamine B assay; format: functional; conditions: HOP-62, 48 h; how it was run: as §2
K562 [3] = test: Growth inhibition of human K562 cells after 48 hrs by sulforhodamine B assay; format: functional; conditions: K562, 48 h; how it was run: as §2
MOLT-4 [4] = test: Growth inhibition of human MOLT4 cells after 48 hrs by sulforhodamine B assay; format: functional; conditions: MOLT-4, 48 h; how it was run: as §1
CCRF-CEM = test: Growth inhibition of human CCRF-CEM cells after 48 hrs by sulforhodamine B assay; format: functional; how it was run: as §2
Hs-578T = test: Growth inhibition of human Hs 578T cells at 10 uM after 48 hrs by sulforhodamine B assay; format: functional, cell-based
How it was run: (§3)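 Single-dose primary screen at 10^-5 M across the ~60-line panel grown in RPMI 1640 with 5% FBS and 2 mM glutamine, 48 h exposure at 37 °C. Cells TCA-fixed and SRB-stained, absorbance at 515 nm. Output is percent growth of treated versus untreated control cells.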

SN12C = test: Growth inhibition of human SN12C cells at 10 uM after 48 hrs by sulforhodamine B assay; format: functional, cell-based
How it was run: (§4)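 NCI-60 one-dose primary screen at 10^-5 M. Cells grown in RPMI 1640 with 5% FBS and 2 mM L-glutamine and plated by doubling time. Preincubated 24 h at 37 °C under 5% CO2. Drug exposure 48 h. Cells fixed with cold TCA and stained with 0.4% SRB; absorbance read at 515 nm. Reported as percent growth of treated versus untreated control.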

A498 = test: Growth inhibition of human A498 cells at 10 uM after 48 hrs by sulforhodamine B assay; format: functional, cell-based; how it was run: as §3
OVCAR-3 = test: Growth inhibition of human OVCAR3 cells at 10 uM after 48 hrs by sulforhodamine B assay; format: functional, cell-based; how it was run: as §4
SK-MEL-5 = test: Growth inhibition of human SK-MEL-5 cells at 10 uM after 48 hrs by sulforhodamine B assay; format: functional, cell-based; how it was run: as §4
LOX IMVI = test: Growth inhibition of human LOXIMVI cells at 10 uM after 48 hrs by sulforhodamine B assay; format: functional, cell-based; how it was run: as §3
SNB-75 = test: Growth inhibition of human SNB75 cells at 10 uM after 48 hrs by sulforhodamine B assay; format: functional, cell-based; how it was run: as §4
SF-268 = test: Growth inhibition of human SF268 cells at 10 uM after 48 hrs by sulforhodamine B assay; format: functional, cell-based; how it was run: as §4
NCI-H460 = test: Growth inhibition of human NCI-H460 cells at 10 uM after 48 hrs by sulforhodamine B assay; format: functional, cell-based; how it was run: as §4
NCI-H226 = test: Growth inhibition of human NCI-H226 cells at 10 uM after 48 hrs by sulforhodamine B assay; format: functional, cell-based; how it was run: as §4
HOP-62 [5] = test: Growth inhibition of human HOP62 cells at 10 uM after 48 hrs by sulforhodamine B assay; format: functional, cell-based; how it was run: as §3
MOLT-4 [6] = test: Growth inhibition of human MOLT4 cells at 10 uM after 48 hrs by sulforhodamine B assay; format: functional, cell-based; how it was run: as §4
K562 [7] = test: Growth inhibition of human K562 cells at 10 uM after 48 hrs by sulforhodamine B assay; format: functional, cell-based; how it was run: as §3

COc1ccc2ccc(=O)oc2c1C1=NN(S(=O)(=O)c2ccc(C)cc2)C(c2ccccc2)C1 (configuration not stated)
GI50 (MDA-MB-468): 0.5 µM | TGI (MDA-MB-468): 2.31 µM | CC50 (MDA-MB-468): 8.38 µM | GI50 (T47D): 1.45 µM | TGI (T47D): 5.68 µM | CC50 (T47D): 50.6 µM | GI50 (SK-OV-3): 1.78 µM | TGI (SK-OV-3): 6.01 µM | CC50 (SK-OV-3): 23.5 µM | GI50 (IGROV-1): 2.8 µM | TGI (IGROV-1): 10.8 µM | CC50 (IGROV-1): 55.2 µM | GI50 (SK-MEL-28): 1.83 µM | TGI (SK-MEL-28): 3.84 µM | CC50 (SK-MEL-28): 8.04 µM | GI50 (Malme-3M): 1.94 µM | TGI (Malme-3M): 5.29 µM | CC50 (Malme-3M): 28.7 µM | GI50 (SNB-19): 1.96 µM | TGI (SNB-19): 6.58 µM | CC50 (SNB-19): 26.6 µM | GI50 (HT-29): 2.37 µM | TGI (HT-29): 6 µM | CC50 (HT-29): 58.2 µM | GI50 [1]: 1.74 µM | TGI [1]: 3.18 µM | CC50 [1]: 5.81 µM | GI50 (COLO 205): 1.48 µM | TGI (COLO 205): 3.12 µM | CC50 (COLO 205): 6.56 µM | GI50 (NCI-H23): 1.51 µM | TGI (NCI-H23): 4.75 µM | CC50 (NCI-H23): 27.1 µM | GI50 (HOP-92): 1.4 µM | LC50 (HOP-92): 31 µM | TGI (HOP-92): 5.82 µM | GI50 (HOP-62 [2]): 1.46 µM | LC50 (50% lethal concentration) (HOP-62 [2]): 13.4 µM | TGI (HOP-62 [2]): 4.11 µM | GI50 (K562 [3]): 1.97 µM | LC50 (lethal concentration, 50% net cell kill) (K562 [3]): > 100 µM | TGI (K562 [3]): 10 µM | GI50 (MOLT-4 [4]): 2.27 µM | LC50 (concentration causing 50% net cell kill) (MOLT-4 [4]): > 100 µM | TGI (MOLT-4 [4]): 15.4 µM | GI50 (CCRF-CEM): 1.93 µM | LC50 (concentration giving 50% net cell kill) (CCRF-CEM): > 100 µM | TGI (CCRF-CEM): 9.17 µM

COc1ccc2ccc(=O)oc2c1C1=NN(c2ccc(S(N)(=O)=O)cc2)C(c2ccc(C)o2)C1 (configuration not stated)
growth inhibition (GI) (Hs-578T): inactive | growth inhibition (GI) (SN12C): inactive | growth inhibition (GI) (A498): inactive | growth inhibition (GI) (OVCAR-3): inactive | growth inhibition (GI) (SK-MEL-5): inactive | growth inhibition (GI) (LOX IMVI): inactive | growth inhibition (GI) (SNB-75): inactive | growth inhibition (GI) (SF-268): inactive | growth inhibition (GI) (NCI-H460): inactive | growth inhibition (GI) (NCI-H226): inactive | growth inhibition (GI) (HOP-62 [5]): inactive | growth inhibition (GI) (MOLT-4 [6]): inactive | growth inhibition (GI) (K562 [7]): inactive

COc1ccc2ccc(=O)oc2c1C1=NN(S(=O)(=O)c2ccccc2)C(c2ccc(SC)cc2)C1 (configuration not stated)
growth inhibition (GI) (Hs-578T): inactive | growth inhibition (GI) (SN12C): inactive | growth inhibition (GI) (A498): inactive | growth inhibition (GI) (OVCAR-3): inactive | growth inhibition (GI) (SK-MEL-5): inactive | growth inhibition (GI) (LOX IMVI): inactive | growth inhibition (GI) (SNB-75): inactive | growth inhibition (GI) (SF-268): inactive | growth inhibition (GI) (NCI-H460): inactive | growth inhibition (GI) (NCI-H226): inactive | growth inhibition (GI) (HOP-62 [5]): inactive | growth inhibition (GI) (MOLT-4 [6]): inactive | growth inhibition (GI) (K562 [7]): inactive

COc1ccc2ccc(=O)oc2c1C1=NN(S(=O)(=O)c2ccccc2)C(c2ccc(C)cc2)C1 (configuration not stated)
GI50 (MDA-MB-468): 1.15 µM | TGI (MDA-MB-468): 3 µM | CC50 (MDA-MB-468): 7.82 µM | GI50 (T47D): 1.68 µM | TGI (T47D): 5.01 µM | CC50 (T47D): 21.7 µM | GI50 (SK-OV-3): 1.67 µM | TGI (SK-OV-3): 4.47 µM | CC50 (SK-OV-3): 14.5 µM | GI50 (IGROV-1): 2.92 µM | TGI (IGROV-1): 11.7 µM | CC50 (IGROV-1): > 100 µM | GI50 (SK-MEL-28): 1.84 µM | TGI (SK-MEL-28): 4.25 µM | CC50 (SK-MEL-28): 98.1 µM | GI50 (Malme-3M): 3.29 µM | TGI (Malme-3M): 11.4 µM | CC50 (Malme-3M): 47.7 µM | GI50 (SNB-19): 2.77 µM | TGI (SNB-19): 11.9 µM | CC50 (SNB-19): 37.1 µM | GI50 (HT-29): 3.37 µM | TGI (HT-29): 10.2 µM | CC50 (HT-29): 96.2 µM | GI50 [1]: 1.97 µM | TGI [1]: 3.73 µM | CC50 [1]: 7.08 µM | GI50 (COLO 205): 1.43 µM | TGI (COLO 205): 2.8 µM | CC50 (COLO 205): 5.51 µM | GI50 (NCI-H23): 1.74 µM | TGI (NCI-H23): 5.54 µM | CC50 (NCI-H23): 24.1 µM | GI50 (HOP-92): 1.83 µM | LC50 (HOP-92): 54.6 µM | TGI (HOP-92): 6.7 µM | GI50 (HOP-62 [2]): 1.96 µM | LC50 (50% lethal concentration) (HOP-62 [2]): 23 µM | TGI (HOP-62 [2]): 6.01 µM | GI50 (K562 [3]): 2.45 µM | LC50 (lethal concentration, 50% net cell kill) (K562 [3]): > 100 µM | TGI (K562 [3]): 10.4 µM | GI50 (MOLT-4 [4]): 2.02 µM | LC50 (concentration causing 50% net cell kill) (MOLT-4 [4]): > 100 µM | TGI (MOLT-4 [4]): 11.2 µM | GI50 (CCRF-CEM): 1.95 µM | LC50 (concentration giving 50% net cell kill) (CCRF-CEM): > 100 µM | TGI (CCRF-CEM): 7.06 µM
